Experimental data: PubChem BioAssay
Inconclusive results are not listed.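 The calls were made as follows, unless noted: active = viability at or below 27.92% in each of two runs, the all-compound median minus 4 SD; inconclusive = no clear call, values can overlap the other calls; inactive = the rest.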

What was measured:
[1] = S. cerevisiae growth inhibition in permissive medium (OD615), pilot counter-assay for S. cerevisiae lifespan shortening project, permissive growth control (AID 705;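 active = growth inhibition above 25% in both replicates, a cutoff set 3 SD above the mean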); conditions: OD615, 24 h, at 10 µM, hits give high values
In short: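 assay system = Saccharomyces cerevisiae strain carrying genetically modified DeaD replicative-lifespan system | technique = absorbance (optical density) at 615 nm | buffer or medium = permissive raffinose/galactose medium | timing = cells pre-grown 4 h, then 24 h compound exposure, 30 °C humidified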

[2] = S. cerevisiae growth inhibition in restrictive medium, OD615, pilot screen, restrictive growth control, yeast lifespan reduction project (AID 706;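 active = growth inhibition above a set limit, 3 SD over mean compound inhibition, in both replicates, cut at about 43% in these data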;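 also: modified DeaD lifespan yeast strain shifted to restrictive glucose medium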); conditions: OD615, 48 h, at 10 µM, hits give high values
In short: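 System: modified S. cerevisiae. Buffer or medium: CSMM-D glucose medium. Incubation: 4 h pre-growth plus 48 h compound exposure, 30 °C. Detection: absorbance (optical density) measured at 615 nm.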

[3] = doxorubicin toxicity protection in MRP-1 cells – H69AR cells, CellTiter-Glo, duplicate, MRP-1 activator project, pilot screen (AID 807;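 active = viability increase at or above a cutoff of the median across tested compounds plus 3 SD, cut at about 8.5% in these data, passing the limit was not always enough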;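 also: compound pretreatment 18-22 h then 72 h combined with doxorubicin; 0% = doxorubicin alone and 100% = vehicle without doxorubicin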); conditions: H69AR viability with doxorubicin, CellTiter-Glo luminescence; at 10 µM; hits give high values
[4] = viability of HCT116 without oncogenic beta-catenin – human colon tumor cells, pilot screen (AID 823;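 active = cell viability at or below a set limit in both duplicate runs, the limit being the all-compound median minus 4 SD, cut at about 23% in these data, passing the limit was not always enough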;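 also: 0% = wells killed by 20 µM Hyamine and 100% = untreated DMSO cell wells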); conditions: HCT116 beta-catenin knockout viability, CellTiter-Glo, 60 h; at 10 µM; hits give low values
[5] = viability of PTEN-null HCT116 cells – cell-based, HCT116 clonal line, CellTiter-Glo, pilot screen (AID 824); conditions: HCT116 PTEN-deleted viability, 60 h, at 10 µM, hits give low values;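 also: 0% = 20 µM Hyamine control and 100% = vehicle cell control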
[6] = RAM pathway blockade in budding yeast – dse1pr::URA3 reporter, 5-FOA selection, pilot screen (AID 869;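 active = inhibition over a set limit, the all-compound mean plus 3 SD, in both replicate runs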;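 also: 0% = DMSO wells with no growth and 100% = 10 µM 1-NA-PP1 with full growth; RAM network block rescues cells from 5-FOA so hits raise OD615 growth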); conditions: S. cerevisiae dse1pr::URA3 5-FOA growth, OD615, 2 d; at 10 µM; hits give high values; strain carries analog-sensitive mutant Cbk1 kinase
[7] = RAM signaling pathway blockade in yeast – S. cerevisiae, Pdr1DBD-CYC8 efflux-inhibited sensitized strain, primary screen (AID 1298;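 active = RAM network inhibition above 8.4% in each of two replicates, 3 SD over the compound average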;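 also: 0% = DMSO untreated cells without growth and 100% = 10 µM 1-NA-PP1 full growth; higher means more yeast growth rescued from 5-FOA killing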); conditions: S. cerevisiae cbk1-as DSE1-URA3 strain, 5-FOA growth OD615, 2 d; at 50 µM; hits give high values

COc1ccc(-c2nc(CSCC(=O)N3CCC(C(N)=O)CC3)c(C)o2)cc1OC
inactive: growth inhibition [1] -2.87% | growth inhibition [2] 9.12% | viability increase [3] -0.52% | viability [4] 106% | viability [5] 98.3% | inhibition [6] 0.78% | RAM network inhibition [7] -0.72%

COC(=O)C1=C(C)N=c2s/c(=C3\C(=O)Nc4ccccc43)c(=O)n2C1c1ccccc1 (configuration not stated)
inactive: growth inhibition [1] -2% | growth inhibition [2] -1.65% | viability increase [3] -4.83% | viability [4] 92.3% | viability [5] 91.6% | inhibition [6] 1.77% | RAM network inhibition [7] 3.17%

COc1ccc(NC(C)=O)cc1NC(=O)CSc1nnc(-c2ccncc2)n1C
inactive: growth inhibition [1] -5.57% | growth inhibition [2] -7.07% | viability increase [3] -1.99% | viability [4] 96.6% | viability [5] 106% | inhibition [6] 0.24% | RAM network inhibition [7] 0.2%

O=C(c1ccccc1F)N1CCN(S(=O)(=O)c2ccc3c(c2)OCCO3)CC1
inactive: growth inhibition [1] -6.31% | growth inhibition [2] 3.28% | viability increase [3] -5.24% | viability [4] 90.5% | viability [5] 91.3% | inhibition [6] 3.16% | RAM network inhibition [7] 2.93%

Cc1cc(C)cc(N(CC(=O)N2CCN(c3ccccc3)CC2)S(=O)(=O)c2c(C)noc2C)c1
inactive: growth inhibition [1] -14.4% | growth inhibition [2] -10.2% | viability increase [3] -3.46% | viability [4] 62.6% | viability [5] 67.5% | inhibition [6] 0.57% | RAM network inhibition [7] 6.09%

CNC(=O)N(C1=NCC(C)(C)S1)c1ccc(F)c(Cl)c1
inactive: growth inhibition [1] -4.53% | growth inhibition [2] -16.6% | viability increase [3] -6.94% | viability [4] 40.4% | viability [5] 35.7% | inhibition [6] 1.26% | RAM network inhibition [7] 4.61%

CCOC(=O)Cn1c(=O)oc2cc(S(=O)(=O)N3CCN(c4ccccn4)CC3)ccc21
inactive: growth inhibition [1] 10.4% | growth inhibition [2] 6.56% | viability increase [3] -2.64% | viability [4] 96.3% | viability [5] 99.5% | inhibition [6] 0.75% | RAM network inhibition [7] 3.64%

COc1ccc(C2N3CC4(C)CN2CC(C)(C3)C4O)cc1 (configuration not stated)
inactive: growth inhibition [1] -17.7% | growth inhibition [2] -6.65% | viability increase [3] 0.42% | viability [4] 106% | viability [5] 97.2% | inhibition [6] 1.22% | RAM network inhibition [7] -0.16%

CCOc1ccc(C(=O)c2nc3c(n2O)CCCC3)cc1
inactive: growth inhibition [1] -15% | growth inhibition [2] -7.18% | viability increase [3] 0.17% | viability [4] 91.1% | viability [5] 103% | inhibition [6] 1.41% | RAM network inhibition [7] -0.74%

COc1ccc(C2CC(=O)N3CN(c4ccc(C)c(Cl)c4)CSC3=C2C#N)cc1OC (configuration not stated)
inactive: growth inhibition [1] 2.02% | growth inhibition [2] 21.1% | viability increase [3] -4.27% | viability [4] 85.7% | viability [5] 93.6% | inhibition [6] 0.435% | RAM network inhibition [7] -1.09%

COc1ccc(C2C(C(=O)N3CCN(c4ccc(OC)cc4)CC3)c3ccccc3C(=O)N2C)cc1 (configuration not stated)
inactive: growth inhibition [1] 1.52% | growth inhibition [2] -0.315% | viability increase [3] -0.98% | viability [4] 60.6% | viability [5] 61.9% | inhibition [6] 0.215% | RAM network inhibition [7] 0.86%

CCC(C)Nc1nc2c(c(=O)n(C)c(=O)n2C)n1Cc1ccc(Cl)cc1 (configuration not stated)
inactive: growth inhibition [1] -0.995% | growth inhibition [2] -4.79% | viability increase [3] -4.21% | viability [4] 79% | viability [5] 70.6% | inhibition [6] -0.035% | RAM network inhibition [7] 4.57%

COc1ccc(C(=O)C(OC(=O)CNC(=O)c2ccco2)c2ccccc2)cc1 (configuration not stated)
inactive: growth inhibition [1] -11.8% | growth inhibition [2] 3.51% | viability increase [3] -3.65% | viability [4] 100% | viability [5] 102% | inhibition [6] 1.49% | RAM network inhibition [7] 2.66%

O=C(c1csc2c1CCCC2)n1cccn1
inactive: growth inhibition [1] 13.2% | growth inhibition [2] 15.7% | viability increase [3] -0.86% | viability [4] 98.7% | viability [5] 106% | inhibition [6] 1.69% | RAM network inhibition [7] -0.11%

COc1ccc(CNC(=O)CN(c2cc(C)cc(C)c2)S(=O)(=O)c2c(C)noc2C)cc1
inactive: growth inhibition [1] -24.7% | growth inhibition [2] -27.1% | viability increase [3] -4.08% | viability [4] 97.1% | viability [5] 89.2% | inhibition [6] 1.92% | RAM network inhibition [7] 3.21%

COC(=O)CN1C(=O)C(O)(CC(=O)c2ccc(Br)cc2)c2ccccc21 (configuration not stated)
inactive: growth inhibition [1] 5.54% | growth inhibition [2] 11.5% | viability increase [3] -2.96% | viability [4] 92.4% | viability [5] 96.6% | inhibition [6] 0.785% | RAM network inhibition [7] 3.19%

CCC(Sc1nccn1C)C(=O)Nc1nnc(C)s1 (configuration not stated)
inactive: growth inhibition [1] -21.2% | growth inhibition [2] 2.97% | viability increase [3] 5% | viability [4] 101% | viability [5] 94.2% | inhibition [6] 1.58% | RAM network inhibition [7] 1.93%

CCOC(=O)c1ccccc1N1C(=O)CSC1=S
inactive: growth inhibition [1] -22.3% | growth inhibition [2] -19.6% | viability increase [3] -4.62% | viability [4] 96% | viability [5] 91.1% | inhibition [6] 1.11% | RAM network inhibition [7] 0.73%

Cc1cc(C)n2nc(C(=O)Oc3ccc4c(c3)OCO4)nc2n1
inactive: growth inhibition [1] -3.75% | growth inhibition [2] -24% | viability increase [3] -1.75% | viability [4] 99% | viability [5] 104% | inhibition [6] 1.7% | RAM network inhibition [7] 3.06%

CC1=NC2(CCCc3c2no[n+]3[O-])N(O)C1(C)C (configuration not stated)
inactive: growth inhibition [1] 6.66% | growth inhibition [2] 3.75% | viability increase [3] -1.89% | viability [4] 101% | viability [5] 98.7% | inhibition [6] 1.36% | RAM network inhibition [7] 1.51%

COc1cc(OC)cc(-c2cc(NC(C)=O)n[nH]2)c1
inactive: growth inhibition [1] -4.33% | growth inhibition [2] 6.38% | viability increase [3] -3.17% | viability [4] 90.8% | viability [5] 91.3% | inhibition [6] 0.965% | RAM network inhibition [7] 4.1%

O=C(O)COc1ccc2c(c1)OCCO2
inactive: growth inhibition [1] -7.81% | growth inhibition [2] -2.33% | viability increase [3] 0.55% | viability [4] 99.2% | viability [5] 107% | inhibition [6] 1.04% | RAM network inhibition [7] -0.47%

COc1ccc(C2C3=C(Nc4ncnn42)c2ccccc2CCC3)cc1 (configuration not stated)
inactive: growth inhibition [1] -12.5% | growth inhibition [2] -17.7% | viability increase [3] -1.45% | viability [4] 91.7% | viability [5] 89.1% | inhibition [6] 1.9% | RAM network inhibition [7] 3.32%

O=C(CCS(=O)(=O)c1cccs1)N1CCCC1
inactive: growth inhibition [1] -1.4% | growth inhibition [2] -7.61% | viability increase [3] -1.26% | viability [4] 94% | viability [5] 96.2% | inhibition [6] 2.58% | RAM network inhibition [7] 1.19%

O=C(CSc1nnc2scc(-c3ccccc3)n12)c1ccc2c(c1)OCCO2
inactive: growth inhibition [1] 1.86% | growth inhibition [2] 0.4% | viability increase [3] -2.27% | viability [4] 99.5% | viability [5] 93.1% | inhibition [6] 3.66% | RAM network inhibition [7] 7.73%

COCCn1c(=NC(=O)CSC(C)=O)sc2cc(OC)ccc21
inactive: growth inhibition [1] -27.6% | growth inhibition [2] 18.1% | viability increase [3] -6.74% | viability [4] 88% | viability [5] 83.8% | inhibition [6] 0.53% | RAM network inhibition [7] 0.96%

Cc1ccc(NC(=O)CCNS(=O)(=O)c2cccc3nonc23)cc1
inactive: growth inhibition [1] -4.17% | growth inhibition [2] -8.23% | viability increase [3] -1.47% | viability [4] 105% | viability [5] 95.5% | inhibition [6] 0.755% | RAM network inhibition [7] 4.98%

CCCc1cc(=O)oc2cc(OCC(=O)N(C)C)c(Cl)cc12
inactive: growth inhibition [1] -3.68% | growth inhibition [2] 6.56% | viability increase [3] -0.5% | viability [4] 99.6% | viability [5] 93.9% | inhibition [6] 1.73% | RAM network inhibition [7] -1.29%

Nc1[nH]nc2nc(N3CCOCC3)nc(-c3ccccc3)c12
inactive: growth inhibition [1] -7.04% | growth inhibition [2] 4.65% | viability increase [3] -4.39% | viability [4] 88.2% | viability [5] 88.3% | inhibition [6] 2.38% | RAM network inhibition [7] 1.55%

CCC(Sc1nc(C)cc(=O)[nH]1)C(=O)Nc1sc2c(c1C#N)CCCC2 (configuration not stated)
inactive: growth inhibition [1] -14% | growth inhibition [2] -12.3% | viability increase [3] -3.49% | viability [4] 92.9% | viability [5] 91.4% | inhibition [6] 2.01% | RAM network inhibition [7] 6.25%

CCN1CCN(c2ncnc3c2cnn3-c2ccccc2)CC1
inactive: growth inhibition [1] -13.8% | growth inhibition [2] -7.68% | viability increase [3] 1.69% | viability [4] 102% | viability [5] 89.8% | inhibition [6] 1.7% | RAM network inhibition [7] 2.03%

COc1ccc(NC(=O)c2cnc3ccccn3c2=O)cc1OC
inactive: growth inhibition [1] -5.08% | growth inhibition [2] 4.28% | viability increase [3] -0.04% | viability [4] 101% | viability [5] 91.3% | inhibition [6] 0.665% | RAM network inhibition [7] 1.96%

Cn1c(NC(=O)c2cccc(C(F)(F)F)c2)cc(=O)n(C)c1=O
inactive: growth inhibition [1] -16% | growth inhibition [2] -5.14% | viability increase [3] -2.74% | viability [4] 98.8% | viability [5] 94.5% | inhibition [6] 0.925% | RAM network inhibition [7] 1.89%

O=S(=O)(c1ccc(Oc2ccc(S(=O)(=O)N3CCOCC3)cc2)cc1)N1CCOCC1
inactive: growth inhibition [1] -21.5% | growth inhibition [2] -21.2% | viability increase [3] -1.32% | viability [4] 82.7% | viability [5] 87.6% | inhibition [6] 4.01% | RAM network inhibition [7] 4.04%

COCCNC(=O)CS(=O)(=O)Cc1nc(-c2ccc(C)cc2)oc1C
inactive: growth inhibition [1] -7.2% | growth inhibition [2] -29% | viability increase [3] -0.43% | viability [4] 95.1% | viability [5] 95.3% | inhibition [6] -0.325% | RAM network inhibition [7] 3.68%

CCC1Oc2ccc(C)cc2N(CC(=O)N2CCN(c3ccc(F)cc3)CC2)C1=O (configuration not stated)
inactive: growth inhibition [1] 5.46% | growth inhibition [2] 11.1% | viability increase [3] -3.35% | viability [4] 90% | viability [5] 83.5% | inhibition [6] -0.495% | RAM network inhibition [7] -0.06%
